Experimental data from ChEMBL document CHEMBL1156993, “Benzyl prolinate derivatives as novel selective KCC2 blockers” (Bioorg Med Chem Lett, 2010).
Converted amounts (≈) assume the structure as drawn. One block for each molecule: values may come before it.

Experiments:
[1] = Aqueous solubility in PBS buffer at pH 7.4; type: physicochemical
[2] = Antagonist activity to dog NKCC1 transporter expressed in MDCK cells assessed as inhibition of Cl- free medium-stimulated Rb+ influx at 100 uM after 45 mins by atomic absorption spectroscopy; type: functional, Canis lupus familiaris; conditions: for inhibition at 100 µM: Canis lupus familiaris, MDCK, 0.75 h
Outline: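 MDCK cells express endogenous canine NKCC1. NKCC1 is activated by incubating the cells for 2 h in Cl−-free medium. Rb+ influx is then stimulated for 45 min by adding 20 mM RbCl to the extracellular solution. Intracellular Rb+ is quantified by atomic absorption spectroscopy, and results are given as percent inhibition.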

[3] = Intrinsic clearance in rat microsomes assessed per mg of protein; type: ADME, Microsome
[4] = Intrinsic clearance in rat hepatocytes assessed per 10^6 cells
[5] = biological target: T1, Solute carrier family 12 member 5 (Rattus norvegicus, UniProt Q63633); assay: Antagonist activity of rat KCC2 transporter expressed in human SK-Hep cells assessed as inhibition of N-ethylmaleimide-mediated Rb+ influx after 10 mins by atomic absorption spectroscopy; type: functional, cell-based
T1 sequence (Q63633 whole entry): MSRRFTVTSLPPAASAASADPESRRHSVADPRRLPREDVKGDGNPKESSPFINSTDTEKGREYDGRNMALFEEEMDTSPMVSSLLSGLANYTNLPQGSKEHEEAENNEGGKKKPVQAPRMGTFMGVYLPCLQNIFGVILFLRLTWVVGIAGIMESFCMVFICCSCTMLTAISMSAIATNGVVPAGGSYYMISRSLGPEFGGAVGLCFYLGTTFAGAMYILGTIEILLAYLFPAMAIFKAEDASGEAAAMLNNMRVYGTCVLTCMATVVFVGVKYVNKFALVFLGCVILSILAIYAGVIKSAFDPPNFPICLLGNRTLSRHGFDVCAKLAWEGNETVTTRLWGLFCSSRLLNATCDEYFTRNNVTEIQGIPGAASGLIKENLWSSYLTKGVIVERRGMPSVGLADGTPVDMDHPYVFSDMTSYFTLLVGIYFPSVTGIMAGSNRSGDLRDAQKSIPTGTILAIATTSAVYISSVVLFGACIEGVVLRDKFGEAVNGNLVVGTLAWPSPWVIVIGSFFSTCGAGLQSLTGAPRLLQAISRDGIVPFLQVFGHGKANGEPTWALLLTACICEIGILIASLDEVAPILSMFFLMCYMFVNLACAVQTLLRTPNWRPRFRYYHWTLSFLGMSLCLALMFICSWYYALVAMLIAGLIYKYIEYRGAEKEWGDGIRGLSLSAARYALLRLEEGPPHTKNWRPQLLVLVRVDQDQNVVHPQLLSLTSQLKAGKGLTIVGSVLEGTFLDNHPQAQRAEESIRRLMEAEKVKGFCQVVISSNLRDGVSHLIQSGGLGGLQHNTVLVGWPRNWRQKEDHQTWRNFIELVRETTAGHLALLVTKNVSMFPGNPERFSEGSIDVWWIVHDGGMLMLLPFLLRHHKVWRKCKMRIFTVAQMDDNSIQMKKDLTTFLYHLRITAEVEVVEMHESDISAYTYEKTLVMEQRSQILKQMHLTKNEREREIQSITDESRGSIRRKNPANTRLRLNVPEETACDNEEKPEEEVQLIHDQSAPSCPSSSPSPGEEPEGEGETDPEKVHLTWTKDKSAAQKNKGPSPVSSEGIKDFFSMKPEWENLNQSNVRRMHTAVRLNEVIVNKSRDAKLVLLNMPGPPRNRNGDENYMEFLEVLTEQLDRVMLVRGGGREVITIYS
Outline: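 Rat KCC2 stably expressed in a selected clone. The co-transporter is activated with N-ethylmaleimide in the presence of the test compound, and Rb+ influx is started by adding 5 mM RbCl to the extracellular medium. Influx is stopped after 10 min by repeated washes. Intracellular Rb+ is measured by atomic absorption spectroscopy, and IC50 is reported.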

[6] = biological target: CYP3A4 (Homo sapiens, UniProt P08684); assay: Inhibition of human CYP3A4 at 50 uM; type: ADME
[7] = Cmax in Wistar rat at 6 mg/kg, po; type: ADME, organism-based; set-up: dose 6 mg/kg, route oral; conditions: in vivo
Outline: (§1)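 Male Wistar rats are dosed at 1 mg/kg iv for half-life and clearance, and at 6 mg/kg po for AUC, Cmax and oral bioavailability.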

[8] = Apparent permeability across human Caco-2 cells; type: ADME, cell-based
[9] = Drug level in NMRI mouse brain at 43.3 mg/kg, ip after 5 mins; type: ADME, organism-based; set-up: dose 43.3 mg/kg, route intraperitoneal; conditions: read-out: Drug uptake
Outline: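 NMRI mice are dosed ip at 43.3 mg/kg. Plasma and brain exposure are determined 5 min after dosing, and free brain concentration is reported.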

[10] = AUC in Wistar rat at 6 mg/kg, po; type: ADME, organism-based; set-up: dose 6 mg/kg, route oral; conditions: plasma; outline: as §1
[11] = Oral bioavailability in Wistar rat at 6 mg/kg; type: ADME, organism-based; conditions: in vivo; outline: as §1
[12] = Half life in Wistar rat at 1 mg/kg, iv; type: ADME, organism-based; set-up: dose 1 mg/kg, route intravenous; conditions: in vivo; outline: as §1
[13] = biological target: CYP2C9 (Homo sapiens, UniProt P11712); assay: Inhibition of human CYP2C9 at 50 uM; type: ADME
[14] = Clearance in Wistar rat at 1 mg/kg, iv; type: ADME, organism-based; set-up: dose 1 mg/kg, route intravenous; conditions: in vivo; outline: as §1
[15] = biological target: CYP2C19 (Homo sapiens, UniProt P33261); assay: Inhibition of human CYP2C19 at 50 uM; type: ADME
[16] = biological target: CYP2D6 (Homo sapiens, UniProt P10635); assay: Inhibition of human CYP2D6 at 50 uM; type: ADME
CYP2D6, sequence (P10635 whole entry): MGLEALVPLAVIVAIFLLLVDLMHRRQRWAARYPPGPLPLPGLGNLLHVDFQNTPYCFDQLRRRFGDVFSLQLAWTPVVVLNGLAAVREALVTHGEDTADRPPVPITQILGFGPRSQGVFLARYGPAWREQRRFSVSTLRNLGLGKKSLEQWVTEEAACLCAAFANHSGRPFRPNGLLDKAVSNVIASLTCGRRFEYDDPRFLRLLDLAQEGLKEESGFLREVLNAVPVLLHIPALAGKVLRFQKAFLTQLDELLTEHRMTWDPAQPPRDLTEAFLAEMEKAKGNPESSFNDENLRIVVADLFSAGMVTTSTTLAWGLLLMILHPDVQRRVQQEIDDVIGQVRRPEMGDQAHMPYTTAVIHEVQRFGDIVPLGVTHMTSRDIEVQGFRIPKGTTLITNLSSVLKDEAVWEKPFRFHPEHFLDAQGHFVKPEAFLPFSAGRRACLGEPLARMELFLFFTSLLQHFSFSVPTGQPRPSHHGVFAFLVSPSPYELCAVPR

CYP2C9, sequence (P11712 whole entry): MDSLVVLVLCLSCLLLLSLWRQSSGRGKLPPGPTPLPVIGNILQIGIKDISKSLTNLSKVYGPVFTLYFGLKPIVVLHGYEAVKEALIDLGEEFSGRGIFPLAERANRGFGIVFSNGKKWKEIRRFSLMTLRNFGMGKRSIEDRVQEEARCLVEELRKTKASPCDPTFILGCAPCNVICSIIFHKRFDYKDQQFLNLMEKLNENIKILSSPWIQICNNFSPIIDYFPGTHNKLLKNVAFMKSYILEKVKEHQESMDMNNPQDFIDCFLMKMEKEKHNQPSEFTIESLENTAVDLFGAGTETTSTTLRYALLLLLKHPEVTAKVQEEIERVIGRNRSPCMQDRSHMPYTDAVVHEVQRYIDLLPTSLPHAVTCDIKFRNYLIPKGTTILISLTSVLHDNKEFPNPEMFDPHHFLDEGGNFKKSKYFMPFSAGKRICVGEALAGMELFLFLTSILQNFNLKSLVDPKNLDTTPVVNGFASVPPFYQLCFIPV
CYP3A4, sequence (P08684 whole entry): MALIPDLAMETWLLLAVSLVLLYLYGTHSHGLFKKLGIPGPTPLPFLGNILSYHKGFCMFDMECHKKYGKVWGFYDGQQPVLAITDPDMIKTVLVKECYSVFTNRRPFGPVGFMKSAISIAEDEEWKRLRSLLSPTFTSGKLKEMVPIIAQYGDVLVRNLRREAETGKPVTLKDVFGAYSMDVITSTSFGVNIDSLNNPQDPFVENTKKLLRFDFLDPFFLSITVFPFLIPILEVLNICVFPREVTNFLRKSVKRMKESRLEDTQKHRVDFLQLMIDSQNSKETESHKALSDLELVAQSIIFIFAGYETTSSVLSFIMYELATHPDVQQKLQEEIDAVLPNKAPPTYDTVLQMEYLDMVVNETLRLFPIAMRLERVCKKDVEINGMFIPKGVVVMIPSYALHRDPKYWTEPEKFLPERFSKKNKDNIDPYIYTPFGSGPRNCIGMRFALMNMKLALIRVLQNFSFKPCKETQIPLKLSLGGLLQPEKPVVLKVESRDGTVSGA
CYP2C19, sequence (P33261 whole entry): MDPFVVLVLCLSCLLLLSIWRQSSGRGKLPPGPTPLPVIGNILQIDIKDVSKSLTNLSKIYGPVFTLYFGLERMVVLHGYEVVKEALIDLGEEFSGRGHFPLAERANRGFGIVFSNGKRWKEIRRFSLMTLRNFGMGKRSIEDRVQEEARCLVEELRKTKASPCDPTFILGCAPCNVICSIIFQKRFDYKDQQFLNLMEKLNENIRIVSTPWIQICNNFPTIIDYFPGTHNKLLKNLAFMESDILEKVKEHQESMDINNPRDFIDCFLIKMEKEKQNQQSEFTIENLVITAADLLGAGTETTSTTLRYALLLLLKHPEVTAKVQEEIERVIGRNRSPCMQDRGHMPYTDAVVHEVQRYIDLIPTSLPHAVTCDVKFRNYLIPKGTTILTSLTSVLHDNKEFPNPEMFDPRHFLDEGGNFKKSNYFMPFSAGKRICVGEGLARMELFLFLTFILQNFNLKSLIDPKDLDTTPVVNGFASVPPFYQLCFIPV

IC50 [5]: 2 µM
SMILES: CC(=O)N1CCCC1(Cc1ccncc1)C(=O)OCc1ccccc1 (configuration not stated)

solubility [1]: 1 µg/mL (≈ 2.68 µM) | microsomal CLint [3]: 400 µL/min/mg | hepatocyte CLint [4]: 23 µL/min/1e6 cells | IC50 [5]: 1.6 µM
SMILES: CS(=O)(=O)N1CCCC1(Cc1ccccc1)C(=O)OCc1ccccc1 (configuration not stated)
inhibition at 100 µM [2]: < 20%

IC50 [5]: 5 µM
SMILES: CC(=O)N1CCCC1(Cc1ccccc1C#N)C(=O)OCc1ccccc1 (configuration not stated)

IC50 [5]: 0.79 µM
SMILES: CC(=O)N1CCCC1(Cc1ccc(C)cc1)C(=O)OCc1ccccc1 (configuration not stated)

IC50 [5]: 0.32 µM
SMILES: CC(=O)N1CCCC1(Cc1ccccc1)C(=O)OCc1ccccc1 (single isomer, unassigned; (+))
inhibition (INH) [2]: 14%

IC50 [5]: 0.08 µM
SMILES: CC(=O)N1CCCC1(Cc1cccc(C(F)(F)F)c1)C(=O)OCc1ccccc1 (configuration not stated)

IC50 [5]: 0.4 µM
SMILES: COC(=O)N1CCCC1(Cc1ccccc1)C(=O)OCc1ccccc1 (configuration not stated)

IC50 [5]: > 100 µM
SMILES: O=C(OCc1ccccc1)C1(Cc2ccccc2)CCCN1 (configuration not stated)

IC50 [5]: 32 µM
SMILES: CC(=O)N1CCCC1(Cc1ccccc1)C(=O)N(C)Cc1ccccc1 (configuration not stated)

IC50 [5]: 100 µM
SMILES: CC(=O)N1CCCC1(Cc1ccccc1)C(=O)NCc1ccccc1 (configuration not stated)

IC50 [5]: 1.2 µM
SMILES: CCC(=O)N1CCCC1(Cc1ccccc1)C(=O)OCc1ccccc1 (configuration not stated)

IC50 [5]: > 100 µM
SMILES: CC(=O)N1CCCC1(Cc1ccccc1)C(=O)OCc1ccncc1 (configuration not stated)

CL [3]: 392 µL/min/mg | IC50 [5]: 50 µM
SMILES: CC(=O)N1CCCC1(Cc1ccccc1)C(=O)OCc1ccccc1 (single isomer, unassigned; (-))

IC50 [5]: 0.32 µM
SMILES: O=C(C1CC1)N1CCCC1(Cc1ccccc1)C(=O)OCc1ccccc1 (configuration not stated)

The next lines start with the molecule.

SMILES: CC(=O)N1CCCC1(Cc1ccc(F)c(C(F)(F)F)c1)C(=O)OCc1ccccc1 (configuration not stated)
solubility [1]: 0.5 µg/mL (≈ 1.18 µM) | inhibition at 100 µM [2]: 24% | microsomal CLint [3]: 356 µL/min/mg | hepatocyte CLint [4]: 20 µL/min/1e6 cells | IC50 [5]: 0.06 µM

SMILES: CCC1(C(=O)OCc2ccccc2)CCCN1C(C)=O (configuration not stated)
IC50 [5]: 80 µM

SMILES: COC(=O)C1(Cc2ccccc2)CCCN1C(C)=O (configuration not stated)
IC50 [5]: > 100 µM

SMILES: CC(=O)N1CCCC1(Cc1ccc(S(C)(=O)=O)cc1)C(=O)OCc1ccccc1 (single isomer, unassigned; (+))
IC50 [5]: 0.4 µM

SMILES: NS(=O)(=O)c1cc(C(=O)O)c(NCc2ccco2)cc1Cl [FUROSEMIDE]
inhibition at 100 µM [2]: 100%

SMILES: CC(=O)N1CCCC1(CC1CCCCC1)C(=O)OCc1ccccc1 (configuration not stated)
solubility [1]: 3 µg/mL (≈ 8.73 µM) | inhibition at 100 µM [2]: 39% | microsomal CLint [3]: 382 µL/min/mg | IC50 [5]: 1 µM

SMILES: CC(=O)N1CCCC1(Cc1ccccc1)C(=O)OCC1CCCCC1 (configuration not stated)
IC50 [5]: 63 µM

SMILES: CC(=O)N1CCCC1(Cc1ccc(S(C)(=O)=O)cc1)C(=O)OCc1ccccc1 (stereo in doubt; 13)
inhibition at 50 µM [6]: < 30% | Cmax [7]: 457 ng/mL | solubility [1]: 500 µg/mL (≈ 1200 µM) | inhibition at 100 µM [2]: 35% | Papp [8]: 31 ×10⁻⁶ cm/s | concentration at 5 min [9]: 6 µM | AUC [10]: 726 ng·h/mL | microsomal CLint [3]: 16 µL/min/mg | hepatocyte CLint [4]: 12 µL/min/1e6 cells | bioavailability [11]: 18% | half-life [12]: 18 min | inhibition at 50 µM [13]: < 30% | clearance [14]: 26 mL/min/kg | inhibition at 50 µM [15]: < 30% | inhibition at 50 µM [16]: < 30% | IC50 [5]: 1 µM

SMILES: CC(=O)N1CCCC1(Cc1ccsc1)C(=O)OCc1ccccc1 (configuration not stated)
IC50 [5]: 0.79 µM

SMILES: COc1ccc(CC2(C(=O)OCc3ccccc3)CCCN2C(C)=O)cc1C(F)(F)F (configuration not stated)
IC50 [5]: 0.05 µM
